{
  "source": "ChEMBL document CHEMBL4732170",
  "about": "“Discovery of Small-Molecule Antagonists of the PWWP Domain of NSD2” (J Med Chem, 2021)",
  "key": {"[1]": {"biological_target": "T1, Histone-lysine N-methyltransferase NSD2 (Homo sapiens, UniProt O96028)", "T1 sequence (O96028 whole entry)": "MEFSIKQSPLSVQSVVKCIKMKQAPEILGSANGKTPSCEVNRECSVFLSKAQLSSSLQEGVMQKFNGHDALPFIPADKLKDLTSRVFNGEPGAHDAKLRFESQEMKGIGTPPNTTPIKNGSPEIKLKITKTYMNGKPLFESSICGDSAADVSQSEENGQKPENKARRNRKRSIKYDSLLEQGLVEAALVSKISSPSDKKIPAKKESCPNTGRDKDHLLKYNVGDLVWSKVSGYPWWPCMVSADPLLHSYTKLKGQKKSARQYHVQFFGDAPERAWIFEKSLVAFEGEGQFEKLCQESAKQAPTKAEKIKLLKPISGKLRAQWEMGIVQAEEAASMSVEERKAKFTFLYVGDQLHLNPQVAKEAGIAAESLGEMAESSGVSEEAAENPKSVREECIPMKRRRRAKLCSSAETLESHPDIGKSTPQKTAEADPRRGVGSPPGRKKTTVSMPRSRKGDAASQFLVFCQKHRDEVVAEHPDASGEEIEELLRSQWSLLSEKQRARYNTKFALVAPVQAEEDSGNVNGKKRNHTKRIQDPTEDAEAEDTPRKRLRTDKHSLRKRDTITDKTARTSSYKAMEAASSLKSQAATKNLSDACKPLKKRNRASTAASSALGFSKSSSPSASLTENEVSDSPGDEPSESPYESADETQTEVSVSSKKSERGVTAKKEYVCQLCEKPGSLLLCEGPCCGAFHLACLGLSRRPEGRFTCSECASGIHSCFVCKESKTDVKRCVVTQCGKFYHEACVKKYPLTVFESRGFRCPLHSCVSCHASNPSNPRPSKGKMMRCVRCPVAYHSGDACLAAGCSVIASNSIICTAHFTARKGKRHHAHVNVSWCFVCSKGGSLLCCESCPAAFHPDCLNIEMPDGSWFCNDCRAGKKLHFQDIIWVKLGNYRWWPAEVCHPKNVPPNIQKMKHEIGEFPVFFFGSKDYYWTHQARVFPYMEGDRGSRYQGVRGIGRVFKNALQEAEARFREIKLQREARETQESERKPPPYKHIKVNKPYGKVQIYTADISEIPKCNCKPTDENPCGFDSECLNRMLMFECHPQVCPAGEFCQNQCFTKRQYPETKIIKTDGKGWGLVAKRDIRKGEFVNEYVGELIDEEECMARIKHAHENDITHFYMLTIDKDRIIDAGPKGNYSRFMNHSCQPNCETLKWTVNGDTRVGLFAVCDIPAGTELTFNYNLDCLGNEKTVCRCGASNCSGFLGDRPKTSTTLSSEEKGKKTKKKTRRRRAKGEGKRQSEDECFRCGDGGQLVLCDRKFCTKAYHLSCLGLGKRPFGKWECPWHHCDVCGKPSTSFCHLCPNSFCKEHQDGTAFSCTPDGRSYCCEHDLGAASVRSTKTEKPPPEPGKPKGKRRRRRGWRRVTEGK", "experiment": "Binding affinity to NSD2 PWWP1 domain (unknown origin) assessed as dissociation constant by isothermal titration calorimetric analysis", "summary_of_the_method": "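Reverse ITC: purified NSD2-PWWP1 (aa 211-350, human, E. coli-expressed, His-tag removed) dialyzed into 20 mM Tris pH 7.5, 100 mM NaCl. Protein at 1 mM titrated into cell holding 40 μM ligand, 1% DMSO in both. Twelve 4 μL injections at 25 °C. Kd from one-binding-site model fit.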"}, "[2]": {"biological_target": "T2, Histone-lysine N-methyltransferase NSD2 (Homo sapiens) (UniProt O96028)", "T2 sequence (whole entry)": "T1 sequence (O96028 whole entry)", "settings": "filed as antagonist, dose 400.0 µM"}},
  "data": [
    {"smiles": "N#Cc1ccc(C(C(N)=O)N2CCC2c2ccc(Cl)cc2)cc1", "note": "(configuration not stated)", "values": [
      {"measurement": "Kd", "setting": "[1]", "result": 8.9, "unit": "µM"},
      {"measurement": "deltaT", "setting": "[2]", "result": 3.9, "unit": "°C"}
    ]}
  ]
}
